# Results collected from several papers.
# Compare with care: the assays were run in different laboratories.
# Target: Serine/threonine-protein kinase 10 (STK10, Homo sapiens, UniProt O94804)
Compound,assay,conditions,remaining binding [%]
O=C(Nc1c[nH]nc1C(=O)NC1CCNCC1)c1cc(F)cc(F)c1,"binding, competition with immobilised ligand",1 µM,100
CC1=C(C#N)[C@@H](c2ccc3[nH]nc(C)c3c2)C(C#N)=C(c2ccc(Cl)cc2)N1,"cell-free assay, competition with immobilised ligand",1 µM,100
N[C@H]1CCN(c2nccc(-c3cnn4ncccc34)n2)C1,binding,1 µM,98
Nc1ncc2c(n1)-c1c([nH]c3ccc(C#CC4CC4)cc13)CCCC2,"binding, competition with immobilised ligand",1 µM,99
O=C(c1ccc(Nc2ncc(Cl)c(-c3cc4ccccc4s3)n2)cc1)N1CCC(N2CCCC2)CC1,"binding, competition with immobilised ligand",1 µM,43
CNC(=O)[C@@H]1CC[C@@H](n2c(-c3ccc4cnccc4c3)nc3ccc(C(=O)NCc4cccc(C(N)=O)c4)cc32)C1,"binding, competition with immobilised ligand",1 µM,83
CN(C)c1ncc(F)c(-c2cnn3ncccc23)n1,binding,1 µM,42
Cc1cnc(Nc2ccc(C(=O)N3CCC(N4CCCC4)CC3)cc2)nc1-c1cc2ccccc2s1,"binding, competition with immobilised ligand",1 µM,14
CCCOc1ccc([C@H]2[C@H](C(=O)O)[C@@H](c3ccc4c(c3)OCO4)CN2CC(=O)Nc2c(CC)cccc2CC)cc1,"cell-free assay, competition with immobilised ligand",1 µM,97
COc1ccnn2ncc(-c3ccnc(N(C)C)n3)c12,binding,1 µM,95
O=C(NCCCN1CCOCC1)c1ccc(Nc2ncc(Cl)c(-c3ccc(Cl)s3)n2)cc1,"binding, competition with immobilised ligand",1 µM,57
Cc1c(NC(=O)c2cc(C(N)=O)nc3cc(F)ccc23)c(C(F)(F)F)nn1Cc1ccc(C(C)(C)C)cc1,"cell-free assay, competition with immobilised ligand",1 µM,88
F[C@@H]1CCN(c2nccc(-c3cnn4ncccc34)n2)C1,binding,1 µM,90
CN(C(=O)c1ccccc1)c1cc(N(C)c2ccc3c(c2)CCc2ccc(C(=O)NCCN4CCOCC4)cc2C3=O)ccc1F,"cell-free assay, competition with immobilised ligand",1 µM,100
CC1CCCN1c1nccc(-c2cnn3ncccc23)n1 (centres unmarked),binding,1 µM,96
COc1ncc2cc3ccccc3nc2c1C#N,"cell-free assay, competition with immobilised ligand",5 µM,100
O=C(O)[C@@H]1[C@@H](Cn2nnc3ccccc3c2=O)CC[C@H]1C(=O)c1ccc(OCCC2CCOCC2)cc1,"cell-free assay, competition with immobilised ligand",1 µM,84
COc1cnc(Nc2cccc(S(N)(=O)=O)c2)nc1N1CCN(c2ccccc2)C(=O)C1,"binding, competition with immobilised ligand",1 µM,100
CC(C)CC(=O)N1CCc2nc(-c3ccc(Br)cc3)nc(N(C)Cc3ccccc3)c2C1,"cell-free assay, competition with immobilised ligand",0.1 µM,100
C[C@@H]1CCN(c2nccc(-c3cnn4ncccc34)n2)C1,binding,1 µM,98
